# Measurements published in publication PMC5693771 (Bioorganic & medicinal chemistry letters, 2017).
# Entries after “also recorded” stand apart in the source; their conditions may differ.
# How the values were obtained:
# [1] = system: HCV genotype 1b RNA replication; experiment: HCV genotype 1b subgenomic replicon assay in Huh-7 cells; format: cell-based, Hepatitis C virus (HCV); settings: for EC90: Hepatitis C virus, GETYPE1B, Huh-7, read-out: Anti HCV activity EC90
# How it was run: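 Each assay was run in replicate. Values are the mean and SD of three replicates.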
# [2] = system: Huh-7 cells; experiment: Cytotoxicity in Huh-7 cells; format: cell-based; settings: all four tested cell lines (Huh-7, PBM, CEM, Vero)
Compound,EC90 [1] [µM],further results
O=c1ccn([C@@H]2O[C@H](CO)[C@@H](O)C2(Br)Br)c(=O)[nH]1 [Compound 10a],,"Concentration up to which no antiviral (anti-HCV) activity was shown ([1]; HCV genotype 1b replicon, Huh-7 cells): > 33 µM"
Nc1ccn([C@@H]2O[C@H](CO)[C@@H](O)C2(Br)Br)c(=O)n1 [Compound 10b],> 10,
CC(C)OC(=O)[C@H](C)N[P@](=O)(OC[C@H]1O[C@@H](n2ccc(=O)[nH]c2=O)C(Br)(Br)[C@@H]1O)Oc1ccccc1 [Compound 13a],,Cellular toxicity (in words) [2]: non-toxic; also recorded: no observed toxicity
CC(C)OC(=O)[C@H](C)N[P@](=O)(OC[C@H]1O[C@@H](n2cnc3c(N)ncnc32)C(Br)(Br)[C@@H]1O)Oc1ccccc1 [Compound 13c],> 10,
CC(C)OC(=O)[C@H](C)N[P@](=O)(OC[C@H]1O[C@@H](n2cnc3c(=O)[nH]c(N)nc32)C(Br)(Br)[C@@H]1O)Oc1ccccc1 [Compound 13d],> 10,
